Measured values reported in ChEMBL document CHEMBL1833949, “High affinity sialoside ligands of myelin associated glycoprotein” (Bioorg Med Chem Lett, 2011).

Assays:
[1] = target: T1, Myelin-associated glycoprotein (Homo sapiens, UniProt P20916); test: Inhibition of MAG
T1 sequence (P20916 whole entry): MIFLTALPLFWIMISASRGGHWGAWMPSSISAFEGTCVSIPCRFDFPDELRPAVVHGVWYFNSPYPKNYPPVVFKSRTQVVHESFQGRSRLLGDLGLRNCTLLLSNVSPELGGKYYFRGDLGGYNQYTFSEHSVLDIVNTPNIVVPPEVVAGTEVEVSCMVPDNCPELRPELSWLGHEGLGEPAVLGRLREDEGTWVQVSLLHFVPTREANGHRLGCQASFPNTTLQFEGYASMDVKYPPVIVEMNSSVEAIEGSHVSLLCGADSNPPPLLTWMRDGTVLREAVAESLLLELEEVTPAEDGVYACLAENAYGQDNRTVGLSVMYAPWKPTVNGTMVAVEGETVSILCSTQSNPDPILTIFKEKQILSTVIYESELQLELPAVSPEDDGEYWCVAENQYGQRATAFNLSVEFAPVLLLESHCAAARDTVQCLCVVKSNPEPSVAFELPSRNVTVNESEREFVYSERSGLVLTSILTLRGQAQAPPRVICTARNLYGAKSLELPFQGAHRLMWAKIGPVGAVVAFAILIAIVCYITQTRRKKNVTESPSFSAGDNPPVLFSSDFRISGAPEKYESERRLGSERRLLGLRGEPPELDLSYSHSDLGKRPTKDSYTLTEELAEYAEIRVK
In short: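 Competition format: MAG-Fc chimera binding to a polymeric ligand adsorbed on plate wells, with the inhibitor titrated to give IC50. Each compound was run in triplicate and assayed on three separate days, each time alongside at least one other compound to check for drift. IC50 is the mean and standard deviation of the three separate assays.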

[2] = target: T1, Myelin-associated glycoprotein; test: Inhibition of MAG -Fc chimera expressed in CHO cells using NeuAc alpha2-3Galbeta1-4GlcNAc-R coupled biotinylated polyacrylamide after 30 mins by ELISA; type: cell-based
In short: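 Each compound was run in triplicate and assayed on three separate days, each time alongside at least one other compound to check for drift. IC50 is the mean and standard deviation of the three separate assays.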

[3] = target: T1, Myelin-associated glycoprotein; test: Binding affinity to wild type MAG at 400 uM by Isothermal titration calorimetry
[4] = target: T1, Myelin-associated glycoprotein; test: Binding affinity to MAG
In short: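 Competitive inhibition of MAG-Fc chimera binding to a polymeric ligand adsorbed in microplate wells, run in triplicate. Each compound was assayed three times on separate days, alongside at least one other compound, and the IC50 reported as mean and standard deviation. Apparent Kd values were calculated from IC50 against a reference ligand whose Kd was measured by isothermal titration calorimetry.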

Compound	IC50 [1]	IC50 [2]	Kd [3]	Kd [4]
CC(=O)N[C@H]1[C@@H](O[C@H](C)[C@H](N)C(=O)O)O[C@H](CO)[C@H](O)[C@@H]1O[C@@H]1O[C@H](CO)[C@H](O)[C@H](O[C@]2(C(=O)O)C[C@H](O)[C@@H](NC(C)=O)[C@H]([C@H](O)[C@H](O)CO)O2)[C@H]1O	1200 nM			
COC(=O)[C@@H](NC(C)=O)[C@@H](C)O[C@H]1O[C@H](CO)[C@H](O)[C@H](O[C@@H]2O[C@H](CO)[C@H](O)[C@H](O[C@]3(C(=O)O)C[C@H](O)[C@@H](NC(C)=O)[C@H]([C@H](O)[C@H](O)CNC(=O)c4ccc(Cl)cc4)O3)[C@H]2O)[C@H]1NC(C)=O		610 nM	1000 nM	
COC(=O)[C@@H](NC(C)=O)[C@@H](C)O[C@H]1O[C@H](CO[C@]2(C(=O)O)C[C@H](O)[C@@H](NC(C)=O)[C@H]([C@H](O)[C@H](O)CNC(=O)c3ccc(F)cc3)O2)[C@H](O)[C@H](O[C@@H]2O[C@H](CO)[C@H](O)[C@H](O[C@]3(C(=O)O)C[C@H](O)[C@@H](NC(C)=O)[C@H]([C@H](O)[C@H](O)CO)O3)[C@H]2O)[C@H]1NC(C)=O		9 nM	15 nM	
CC(=O)N[C@@H]1[C@@H](O[C@@H]2O[C@H](CO)[C@H](O)[C@H](O[C@]3(C(=O)O)C[C@H](O)[C@@H](NC(C)=O)[C@H]([C@H](O)[C@H](O)CO)O3)[C@H]2O)[C@@H](O)[C@@H](CO)O[C@H]1Sc1ccc(C)cc1	272000 nM			
COC(=O)[C@@H](NC(C)=O)[C@@H](C)O[C@H]1O[C@H](CO)[C@H](O)[C@H](O[C@@H]2O[C@H](CO)[C@H](O)[C@H](O[C@]3(C(=O)O)C[C@H](O)[C@@H](NC(C)=O)[C@H]([C@H](O)[C@H](O)CO)O3)[C@H]2O)[C@H]1NC(C)=O		1200 nM	1900 nM	
COC(=O)[C@@H](NC(C)=O)[C@@H](C)O[C@H]1O[C@H](CO)[C@H](O)[C@H](O[C@@H]2O[C@H](CO)[C@H](O)[C@H](O[C@]3(C(=O)O)C[C@H](O)[C@@H](NC(C)=O)[C@H]([C@H](O)[C@H](O)CNC(=O)c4ccc(F)cc4)O3)[C@H]2O)[C@H]1NC(C)=O		79 nM	130 nM	
CC(=O)N[C@H]1[C@@H](OCc2ccccc2)O[C@H](CO)[C@H](O)[C@@H]1O[C@@H]1O[C@H](CO)[C@H](O)[C@H](O[C@]2(C(=O)O)C[C@H](O)[C@@H](NC(C)=O)[C@H]([C@H](O)[C@H](O)CO)O2)[C@H]1O	52000 nM			
COC(=O)[C@@H](NC(C)=O)[C@@H](C)O[C@H]1O[C@H](CO[C@]2(C(=O)O)C[C@H](O)[C@@H](NC(C)=O)[C@H]([C@H](O)[C@H](O)CO)O2)[C@H](O)[C@H](O[C@@H]2O[C@H](CO)[C@H](O)[C@H](O[C@]3(C(=O)O)C[C@H](O)[C@@H](NC(C)=O)[C@H]([C@H](O)[C@H](O)CNC(=O)c4ccc(F)cc4)O3)[C@H]2O)[C@H]1NC(C)=O		300 nM	480 nM	
CC(=O)N[C@H]1[C@H]([C@H](O)[C@H](O)CNC(=O)c2ccccc2)O[C@@](O[C@H]2[C@@H](O)[C@@H](CO)O[C@@H](O[C@H]3[C@@H](O)[C@@H](CO)O[C@@H](OCC[Si](C)(C)C)[C@@H]3O)[C@@H]2O)(C(=O)O)C[C@@H]1O				32000 nM
CC(=O)N[C@H]1[C@@H](O[C@H](C)[C@H](N)C(=O)O)O[C@H](CO[C@]2(C(=O)O)C[C@H](O)[C@@H](NC(C)=O)[C@H]([C@H](O)[C@H](O)CO)O2)[C@H](O)[C@@H]1O[C@@H]1O[C@H](CO)[C@H](O)[C@H](O[C@]2(C(=O)O)C[C@H](O)[C@@H](NC(C)=O)[C@H]([C@H](O)[C@H](O)CO)O2)[C@H]1O	300 nM			
CC(=O)N[C@H]1[C@H](OCC[Si](C)(C)C)O[C@H](CO)[C@H](O)[C@@H]1O[C@@H]1O[C@H](CO)[C@H](O)[C@H](O[C@]2(C(=O)O)C[C@H](O)[C@@H](NC(C)=O)[C@H]([C@H](O)[C@H](O)CO)O2)[C@H]1O				180000 nM
COC(=O)[C@@H](NC(C)=O)[C@@H](C)O[C@H]1O[C@H](CO[C@]2(C(=O)O)C[C@H](O)[C@@H](NC(C)=O)[C@H]([C@H](O)[C@H](O)CNC(=O)c3ccc(Cl)cc3)O2)[C@H](O)[C@H](O[C@@H]2O[C@H](CO)[C@H](O)[C@H](O)[C@H]2O)[C@H]1NC(C)=O		640 nM	1000 nM	
O=C(CF)N[C@H]1[C@H]([C@H](O)[C@H](O)CNC(=O)c2ccccc2)O[C@@](OCc2cccc(F)c2F)(C(=O)O)C[C@@H]1O				500 nM
COC(=O)[C@@H](NC(C)=O)[C@@H](C)O[C@H]1O[C@H](CO[C@]2(C(=O)O)C[C@H](O)[C@@H](NC(C)=O)[C@H]([C@H](O)[C@H](O)CO)O2)[C@H](O)[C@H](O[C@@H]2O[C@H](CO)[C@H](O)[C@H](O)[C@H]2O)[C@H]1NC(C)=O		7900 nM	13000 nM	
COC(=O)[C@@H](NC(C)=O)[C@@H](C)O[C@H]1O[C@H](CO[C@]2(C(=O)O)C[C@H](O)[C@@H](NC(C)=O)[C@H]([C@H](O)[C@H](O)CNC(=O)c3ccc(F)cc3)O2)[C@H](O)[C@H](O[C@@H]2O[C@H](CO)[C@H](O)[C@H](O)[C@H]2O)[C@H]1NC(C)=O		1100 nM	1760 nM	
COC(=O)[C@@H](NC(C)=O)[C@@H](C)O[C@H]1O[C@H](CO)[C@H](O)[C@H](O[C@@H]2O[C@H](CO)[C@H](O)[C@H](O[C@]3(C(=O)O)C[C@H](O)[C@@H](NC(C)=O)[C@H]([C@H](O)[C@H](O)CNC(=O)c4ccccc4)O3)[C@H]2O)[C@H]1NC(C)=O		650 nM	1000 nM	
